Data: ChEMBL document CHEMBL1153409, “The identification of novel PLC-gamma inhibitors using virtual high throughput screening” (Bioorg Med Chem, 2009)
Calls of active or inactive are those of the source. The rule behind the calls is not given here.

What was measured:
[1] = molecular target: T1, 1-phosphatidylinositol 4,5-bisphosphate phosphodiesterase gamma-2 (Homo sapiens) (UniProt P16885); assay: Inhibition of recombinant phospholipase C gamma2 expressed in baculovirus infected Sf9 cells at 50 uM using [3H]PIP2 by flashplate biochemical assay
T1 sequence (whole entry): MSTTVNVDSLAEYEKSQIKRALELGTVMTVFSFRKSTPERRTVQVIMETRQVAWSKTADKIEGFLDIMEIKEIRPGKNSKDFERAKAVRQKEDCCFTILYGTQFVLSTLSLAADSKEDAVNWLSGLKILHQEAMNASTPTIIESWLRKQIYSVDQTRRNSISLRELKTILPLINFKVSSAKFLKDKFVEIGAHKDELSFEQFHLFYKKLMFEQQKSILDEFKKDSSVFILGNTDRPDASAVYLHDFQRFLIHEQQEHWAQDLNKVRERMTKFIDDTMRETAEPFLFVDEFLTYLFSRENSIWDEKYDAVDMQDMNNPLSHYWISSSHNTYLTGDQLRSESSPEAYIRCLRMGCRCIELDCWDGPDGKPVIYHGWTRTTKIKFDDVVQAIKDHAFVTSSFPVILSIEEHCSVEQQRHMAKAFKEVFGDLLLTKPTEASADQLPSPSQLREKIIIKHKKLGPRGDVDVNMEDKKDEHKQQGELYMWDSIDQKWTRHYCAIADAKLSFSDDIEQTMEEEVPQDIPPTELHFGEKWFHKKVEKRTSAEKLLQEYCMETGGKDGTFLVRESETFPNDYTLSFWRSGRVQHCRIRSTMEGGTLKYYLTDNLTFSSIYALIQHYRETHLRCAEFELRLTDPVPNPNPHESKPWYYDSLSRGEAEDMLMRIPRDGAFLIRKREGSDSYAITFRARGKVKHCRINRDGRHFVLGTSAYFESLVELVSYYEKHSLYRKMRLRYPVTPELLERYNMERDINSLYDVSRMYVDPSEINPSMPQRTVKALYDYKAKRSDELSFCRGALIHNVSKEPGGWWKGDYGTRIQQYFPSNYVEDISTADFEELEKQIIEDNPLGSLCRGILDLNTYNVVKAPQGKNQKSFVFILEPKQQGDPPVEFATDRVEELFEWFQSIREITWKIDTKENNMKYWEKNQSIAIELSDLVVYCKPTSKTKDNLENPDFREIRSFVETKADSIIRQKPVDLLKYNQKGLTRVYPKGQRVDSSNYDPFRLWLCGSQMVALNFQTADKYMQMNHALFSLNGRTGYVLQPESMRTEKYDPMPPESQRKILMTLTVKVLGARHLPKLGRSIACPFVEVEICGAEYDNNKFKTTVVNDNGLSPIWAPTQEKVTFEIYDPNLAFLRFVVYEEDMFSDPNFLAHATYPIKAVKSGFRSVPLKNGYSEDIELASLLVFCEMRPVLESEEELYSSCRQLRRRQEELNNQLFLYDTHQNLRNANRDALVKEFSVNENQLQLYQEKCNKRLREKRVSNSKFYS
Method in brief: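 3H-PIP2 Flashplate assay with His-tagged full-length PLC-γ2 from infected Sf-9 cells. Substrate-coated wells (0.1 µCi/well) incubated with enzyme and compound in Tris/NaCl/CaCl2/EGTA/spermine/deoxycholate buffer, pH 7.4, 5% DMSO, room temperature, typically 30 min. Percent inhibition at 50 µM from two measurements, based on CPM versus control wells.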

[2] = molecular target: T1, 1-phosphatidylinositol 4,5-bisphosphate phosphodiesterase gamma-2 (Homo sapiens); assay: Inhibition of phospholipase C gamma2 in human A431 cells assessed as reduction of calcium release at 25 uM after 45 mins by FLIPR assay; type: cell-based; details: A-431
Method in brief: (§1)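 A431 cells seeded overnight at 4 × 10^5 per well, then given compound in HBSS. Calcium 3 dye with 2.5 mM probenecid, 45 min at 37 °C, FLIPR read at 37 °C. Scoring was semi-quantitative: any decrease in calcium release at 50 µM scored +, at 25 µM ++.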

[3] = molecular target: T1, 1-phosphatidylinositol 4,5-bisphosphate phosphodiesterase gamma-2 (Homo sapiens); assay: Inhibition of phospholipase C gamma2 in human A431 cells assessed as reduction of calcium release after 45 mins by FLIPR assay; type: cell-based; details: A-431
Method in brief: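 A431 squamous carcinoma cells seeded at 4 × 10^5 per well and kept overnight at 37 °C, 5% CO2. Medium replaced with doubling dilutions of compound in HBSS starting at 100 µM. Calcium 3 dye added with probenecid (2.5 mM final), 45 min at 37 °C, then calcium release read by FLIPR at 37 °C.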

[4] = molecular target: T1, 1-phosphatidylinositol 4,5-bisphosphate phosphodiesterase gamma-2 (Homo sapiens); assay: Inhibition of phospholipase C gamma2 in human A431 cells assessed as reduction of calcium release at 50 uM after 45 mins by FLIPR assay; type: cell-based; details: A-431; method in brief: as §1
[5] = molecular target: T2, 1-phosphatidylinositol 4,5-bisphosphate phosphodiesterase gamma-2 (Homo sapiens, UniProt P16885); assay: Inhibition of recombinant phospholipase C gamma2 expressed in baculovirus infected Sf9 cells using [3H]PIP2 by flashplate biochemical assay
T2 sequence (P16885 whole entry): T1 sequence (whole entry)
Method in brief: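 Full-length His-tagged PLC-γ2 from baculovirus-infected Sf-9 cells, purified by Talon IMAC. Plates coated 24 h at room temperature with 3H-PIP2 (0.1 µCi/well); enzyme plus inhibitor in 50 mM Tris-HCl, 200 mM NaCl, 100 µM CaCl2, 100 µM EGTA, 100 µM spermine, 0.5 mM deoxycholate, pH 7.4, 5% v/v DMSO final. Scintillation signal loss read at room temperature, typically 30 min; CPM compared with control wells.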

| SMILES | inhibition [1] [%] | Calcium release inhibition activity at 25 uM [2] | GC50 [3] | Decrease in calcium release (active/inactive call) [4] | IC50 [5] [µM] |
| --- | --- | --- | --- | --- | --- |
| COc1ccc(Cl)cc1C(=O)Nc1nc2ccc([N+](=O)[O-])cc2s1 | 100 | Active |  |  |  |
| CCCOc1ccc(-c2nnc(NC(=O)c3cccs3)s2)cc1 | 67 |  | inactive |  |  |
| O=C(Nc1ccccc1)Nc1nnc(-c2cccs2)s1 | 100 |  | inactive |  |  |
| O=C1OC(c2ccc([N+](=O)[O-])cc2)=N/C1=C/c1cccs1 |  |  |  | Active | 12 |
| O=C(NC(=O)c1ccccc1Cl)Nc1ccc2c(c1)S(=O)(=O)C=C2 |  |  | inactive |  | 9.5 |
| Cc1ccc(NC(=O)c2sc3nc4c(cc3c2N)C(=O)CCC4)cc1Cl | 100 |  | inactive |  |  |
| O=C(Nc1ccc(S(=O)(=O)Nc2nccs2)cc1)c1cccs1 | 82 |  | inactive |  |  |
| O=C(Nc1ccc(Cl)cc1)c1cc2cccc([N+](=O)[O-])c2[nH]1 |  |  | inactive |  | 1 |
| O=C(Nc1cccc(Cl)c1)Nc1nnc(-c2ccc3c(c2)OCO3)s1 | 85 |  |  | Active |  |
| Cc1ccc(S(=O)(=O)NC2=NC(=O)/C(=C\c3ccccc3)S2)cc1 | 82 |  | 15 µM |  |  |
| COc1ccc(-c2nnc(NC(=O)c3cccs3)s2)cc1 | 100 |  | inactive |  |  |
| Clc1cccc(-c2nc(-c3ccc(-c4ccon4)s3)no2)c1 |  |  | inactive |  | 1 |
| COc1ccc2c(c1)C1N=CN(CCc3c[nH]c4ccccc34)C(=O)C1N2 (centres undefined) | 89 |  |  | Active |  |
| Nc1c(C(=O)Nc2cccc(Cl)c2)sc2nc3c(cc12)C(=O)CCC3 | 100 |  | inactive |  |  |
| CCCc1nnc(NC(=O)c2cc([N+](=O)[O-])cc([N+](=O)[O-])c2)s1 | 100 |  | inactive |  |  |
| O=c1/c(=C/c2ccccc2[N+](=O)[O-])sc2nc(-c3ccc(F)cc3)nn12 | 100 |  | 15 µM |  |  |
| O=c1/c(=C/c2ccncc2)sc2n1CN(c1ccc(Cl)cc1)CN=2 | 100 |  | 15 µM |  |  |
| COc1ccc(-c2cc3nnc(-c4ccccc4)nc3s2)cc1 |  |  | inactive |  | 4 |
| Cc1ccc2c(c1)N/C(=C\C(=O)c1ccc(Cl)cc1)C(=O)O2 | 100 |  | 22 µM |  |  |

| SMILES | inhibition [1] [%] | Calcium release inhibition activity at 25 uM [2] | GC50 [3] | Decrease in calcium release (active/inactive call) [4] | IC50 [5] [µM] |
| --- | --- | --- | --- | --- | --- |
| COc1ccc(S(=O)(=O)n2ccc(-c3ccc4c(c3)CCC(C)(C)O4)n2)cc1 |  |  | 30 µM |  | 3 |
| O=C1C2Nc3ccc(Br)cc3C2N=CN1CCC1=CCCCC1 (centres undefined) | 100 |  | inactive |  |  |
| COc1ccc2[nH]c(C(=O)Nc3nc4ccccc4s3)cc2c1 |  |  | inactive |  | 5 |
| O=C1NN(c2ccccc2)C(=O)/C1=C/c1coc2ccc(Cl)cc2c1=O | 27 |  | 18 µM |  |  |
| Cc1ccc(NC(=O)c2sc3nc4c(cc3c2N)C(=O)CCC4)cc1 | 100 |  | inactive |  |  |
| Cc1ccc(/C=C2\C(=O)NC(=O)N(c3ccc(Cl)cc3)C2=O)s1 | 6 |  | 5 µM |  |  |
| Nc1c(C(=O)Nc2cccc(Cl)c2)sc2nc(-c3cccs3)ccc12 | 100 |  |  | Active |  |
| N#Cc1ccc(/C=C2/N=C(c3ccccc3)OC2=O)cc1 |  |  | inactive |  | 2 |
| O=C1C2Nc3ccc(Br)cc3C2N=CN1CCc1ccccc1 (centres undefined) | 100 |  | inactive |  |  |
| O=C(NCCc1ccccc1)c1cc2cccc([N+](=O)[O-])c2[nH]1 |  |  | 15 µM |  | 1 |
| CC(=O)c1ccc(Nc2nnc(-c3ccncc3)s2)cc1 | 100 | Active |  |  |  |
| O=C1C2Nc3ccc(Br)cc3C2N=CN1CCc1ccc(F)cc1 (centres undefined) | 100 |  | inactive |  |  |
| O=S(=O)(Oc1ccc(-c2cnc3ccccc3n2)cc1)c1ccccc1 | 100 | Active |  |  |  |
| CCOc1ccc2c(c1)C1N=CN(Cc3ccccc3)C(=O)C1N2 (centres undefined) | 89 |  | inactive |  |  |
| O=C(Nc1nc2ccccc2c(=O)s1)c1ccc(Cl)cc1 |  |  | inactive |  | 2 |
| Nc1c(C(=O)Nc2cccc(F)c2)sc2nc(-c3ccc(F)cc3)ccc12 | 100 |  |  | Active |  |
| O=[N+]([O-])c1cc(-c2nc(-c3ccccn3)no2)cs1 |  |  | inactive |  | 2 |
| O=C(Nc1ccc2oc(=O)ccc2c1)c1ccc(-c2cccc(Cl)c2)o1 | 100 | Active |  |  |  |
